Experimental data: PMC7941214 (Journal of medicinal chemistry, 2019)
“And” between values parts separate entries of the source, which are not always exact repeats. Equal entries are not always repeated.

Experiments:
Gram-negative strains = assay: Broth microdilution, Gram-negative strains taken together; format: cell-based
Log P determination = settings: n-octanol/water, Au by FAAS
E. coli ATCC 25922 = assay: Broth microdilution MIC/MBC, E. coli; format: cell-based, Escherichia coli; settings: for MIC E. coli ATCC 25922: value before the parentheses, two values = two repeats; for MBC E. coli ATCC 25922: value in parentheses
How it was run: (§1)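 CLSI broth microdilution in cation-adjusted Mueller–Hinton broth. Log-phase cultures were diluted to 7.5 × 10^5 CFU/mL, then mixed 1:1 with 2-fold serial dilutions of gold complexes from DMSO or water stocks, in triplicate, and held 37 °C, 18 h, static. MIC: lowest concentration giving >90% inhibition by OD600 against medium-only and bacteria-only wells. […] E. coli ATCC 25922 quality control was checked each run with ciprofloxacin and […].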

[1] = tested on: K. pneumoniae ATCC 700603; assay: Broth microdilution MIC/MBC, K. pneumoniae; format: cell-based, Klebsiella pneumoniae; settings: for MIC K. pneumoniae ATCC 700603: value before the parentheses, two values = two repeats; for MBC K. pneumoniae ATCC 700603: value in parentheses
How it was run: as §1

A. baumannii NCTC 13420 = assay: Broth microdilution MIC/MBC, A. baumannii; format: cell-based, Acinetobacter baumannii; settings: for MIC A. baumannii NCTC 13420: value before the parentheses, two values = two repeats; for MBC A. baumannii NCTC 13420: value in parentheses
E. faecium ATCC 700221 = assay: Broth microdilution MIC/MBC, E. faecium; format: cell-based, Enterococcus faecium; settings: for MIC E. faecium ATCC 700221: value before the parentheses, two values = two repeats; for MBC E. faecium ATCC 700221: value in parentheses
How it was run: as §1

P. aeruginosa NCTC 13437 = assay: Broth microdilution MIC/MBC, P. aeruginosa; format: cell-based, Pseudomonas aeruginosa; settings: value before the parentheses; two values = two repeats
How it was run: as §1

S. aureus JE2 (USA300) = assay: Broth microdilution MIC/MBC, S. aureus; format: cell-based, Staphylococcus aureus; settings: for MBC S. aureus JE2 (USA300): value in parentheses; for MIC S. aureus JE2 (USA300): value before the parentheses, two values = two repeats
How it was run: as §1

E. cloacae NCTC 13405 = assay: Broth microdilution MIC/MBC, E. cloacae; format: cell-based, Enterobacter cloacae; settings: for MIC E. cloacae NCTC 13405: value before the parentheses, two values = two repeats; for MBC E. cloacae NCTC 13405: value in parentheses
How it was run: as §1

SMILES | activity toward Gram-negative strains (in words) (Gram-negative strains) | log P (Log P determination) | MIC E. coli ATCC 25922 (E. coli ATCC 25922) [µM] | MIC K. pneumoniae ATCC 700603 [1] [µM] | MIC A. baumannii NCTC 13420 (A. baumannii NCTC 13420) | MIC E. faecium ATCC 700221 (E. faecium ATCC 700221) | MBC E. faecium ATCC 700221 (E. faecium ATCC 700221) [µM] | MIC P. aeruginosa NCTC 13437 (P. aeruginosa NCTC 13437) [µM] | MIC S. aureus (S. aureus JE2 (USA300)) | MBC S. aureus JE2 (USA300) (S. aureus JE2 (USA300)) [µM] | fold enhancement of activity over auranofin, S. aureus (S. aureus JE2 (USA300); vs auranofin) | MIC E. cloacae NCTC 13405 (E. cloacae NCTC 13405) | MBC A. baumannii NCTC 13420 (A. baumannii NCTC 13420) [µM] | MIC S. aureus JE2 (USA300) (S. aureus JE2 (USA300)) | MBC E. coli ATCC 25922 (E. coli ATCC 25922) [µM] | MBC K. pneumoniae ATCC 700603 [1] [µM] | MBC E. cloacae NCTC 13405 (E. cloacae NCTC 13405)
CC[P+](CC)(CC)[Au-][S]c1ccc([N+](=O)[O-])cc1 [Compound 19, (4-Nitrobenzenethiolato)(triethylphosphine) Gold(I)] | completely inactive | >3.28 | >546 | >546 | >546 µM | 0.06 µM and 0.1 µM | 0.5 | >546 | in the nanomolar range | 0.02 | up to 10 | >546 µM | – | – | – | – | –
CC[PH](CC)(CC)[Au][S]c1ccc(C(F)(F)F)cc1 [Compound 20, (4-(Trifluoromethyl)benzenethiolato)(triethylphosphine) Gold(I)] | completely inactive | >3.18 | >520 | >520 | 520 µM | 0.02 µM | 0.2 | >520 | – | 0.2 | – | >520 µM | > 520 | – | – | – | –
FC(F)(F)c1ccc(P(c2ccc(C(F)(F)F)cc2)c2ccc(C(F)(F)F)cc2)cc1.[Cl][Au] [Compound 30, (Tris(4-trifluoromethylphenyl)phosphine)gold Chloride] | – | >3.94 | >366 | >366 | >366 µM | >366 µM | – | >366 | – | 11 | – | >366 µM | – | – | – | – | –
CCCC[P+](CCCC)(CCCC)[Au-][S][C@@H]1OC(COC(C)=O)[C@@H](OC(C)=O)[C@H](OC(C)=O)C1OC(C)=O (stereo partly drawn) [Compound 32, (2,3,4,6-Tetra-O-acetyl-1-thio-β-D-glucopyranosato)(tri-n-butylphosphine) Gold(I)] | completely diminished the activity | >4.32 | >336 | >336 | 84 µM | 3 µM and 5 µM | 3 | >336 | – | 3 | – | >336 µM | > 336 | 3 µM | – | – | –
CC(=O)OCC1O[C@@H]([S][Au-][P+](c2ccccc2)(c2ccccc2)c2ccccc2)C(OC(C)=O)[C@@H](OC(C)=O)[C@@H]1OC(C)=O (stereo partly drawn) [Compound 33, (2,3,4,6-Tetra-O-acetyl-1-thio-β-D-glucopyranosato)-(triphenylphosphine) Gold(I)] | – | >3.87 | >311 | >311 | >311 µM | 5 µM | 5 | >311 | – | 2 | – | >311 µM | – | 1 µM and 2 µM | – | – | –
COc1ccc([P+]([Au-][S][C@@H]2OC(COC(C)=O)[C@@H](OC(C)=O)[C@H](OC(C)=O)C2OC(C)=O)(c2ccc(OC)cc2)c2ccc(OC)cc2)cc1 (stereo partly drawn) [Compound 34, (2,3,4,6-Tetra-O-acetyl-1-thio-β-D-glucopyranosato)(tris(4-methoxyphenyl)phosphine) Gold(I)] | – | >3.03 | >281 | >281 | >281 µM | 2 µM and 4 µM | 4 | >281 | – | 2 | – | >281 µM | – | 1 µM | – | – | –
CC(=O)OCC1O[C@@H]([S][Au-][P+](c2ccc(F)cc2)(c2ccc(F)cc2)c2ccc(F)cc2)C(OC(C)=O)[C@@H](OC(C)=O)[C@@H]1OC(C)=O (stereo partly drawn) [Compound 35, (2,3,4,6-Tetra-O-acety/-1-thio-β-D-glucopyranosato)(tris(4-fluorophenyl)phosphine) Gold(I)] | – | >3.04 | >292 | >292 | >292 µM | – | 5 | >292 | – | 2 | – | >292 µM | – | 1 µM | – | – | –
CC(=O)OCC1O[C@@H]([S][Au-][P+](c2ccc(C(F)(F)F)cc2)(c2ccc(C(F)(F)F)cc2)c2ccc(C(F)(F)F)cc2)C(OC(C)=O)[C@@H](OC(C)=O)[C@@H]1OC(C)=O (stereo partly drawn) [Compound 36, (2,3,4,6-Tetra-O-acetyl-1-thio-β-D-glucopyranosato)(tris(4-(trifluoromethyl)phenylphosphine)) Gold(I)] | – | >3.55 | >249 | >249 | >249 µM | 31 µM | 62 | >249 | – | 8 | – | >249 µM | – | 4 µM | – | – | –
C[PH](C)(C)[Au][S]C1OC(CO)C(O)C(O)C1O [Compound 37, (1-Thio-β-D-glucopyranosato)(trimethylphosphine) Gold(I)] | – | −1.63 | 9 | 34 | – | 0.3 µM and 0.5 µM | 0.5 | >547 | – | 1 | – | – | 17 | 0.3 µM and 0.5 µM | 9 | 34 | 17 µM
C[PH](C)(C)[Au][S]C1OC(CO)C(O)C(O)C1O [Compound 38, (1-Thioβ-D-galatopyranosato)(trimethylphosphine) Gold(I)] | – | −1.88 | 9 | 34 | 17 µM and 9 µM | 0.3 µM and 0.5 µM | 0.5 | >547 | – | 0.3 | – | 4.5 µM and 4 µM | 17 | 0.3 µM | 9 | 34 | 4.5 µM and 4 µM
CC(=O)NC1C([S][Au][PH](C)(C)C)OC(CO)C(O)C1O [Compound 39, (2-Acetamido-2-deoxy-1-thio-β-D-glucopyranosato)-(trimethylphosphine) Gold(I)] | – | −2.03 | – | 31 | 16 µM and 8 µM | – | 0.5 | >503 | – | 0.5 | – | 8 µM and 16 µM | 16 | 0.5 µM | 31 | 126 | 16 µM
